Activity and inhibition data for 1 compound are collected here from ChEMBL document CHEMBL3792374, “Discovery of a ring-opened derivative of 3-n-butylphthalide bearing NO/H2S-donating moieties as a potential anti-ischemic stroke agent” (Eur J Med Chem, 2016).

The source made the active and inactive calls. The calls are words filed in the database; no cut-off is given here.

Data set [1] has as its system Rattus norvegicus. In words: Antioxidant activity in Sprague-Dawley rat brain tissue model of transient middle cerebral artery occlusion stroke model assessed as glutathione levels per mg of protein at 380 mg/kg administered via oral gavage for 7 days after ischemia onset measured 24 hrs after reperfusion by DTNB assay (reference value: 23.47 nmol). Format: functional. Particulars: in the assay text read “before ischemia onset” for “after ischemia onset”. A digest of the protocol:
(§1)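 Male SD rats (280–320 g; n = 12 per group) were gavaged daily for 7 days, with 0.5% CMC-Na as vehicle. Two hours after the last dose they were anesthetized with chloral hydrate (300 mg/kg ip) and underwent 2 h MCAO followed by reperfusion. Brains were taken 24 h after reperfusion, rinsed in cold saline and stored at −70 °C. Protein was quantified, then GSH, SOD, GSH-Px and MDA were measured by kits. Mean ± SD, n = 6, ANOVA/Tukey.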

Data set [2] can be described thus: Antiplatelet activity in rabbit platelet-rich plasma assessed as inhibition of ADP-induced platelet aggregation at 0.1 mM preincubated for 5 mins followed by addition of ADP measured within 5 mins by Borns turbidimetric method in presence of H2S scavenger BSS. It counts as functional. Particulars: Oryctolagus cuniculus. A digest of the protocol:
(§2)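 Rabbit carotid blood was citrated (3.8%, 9:1). PRP was obtained at 500 g for 10 min and PPP at 3000 g for 10 min. PRP was preincubated in duplicate for 5 min at 37 °C with 0.1 mM compound, plus carboxy-PTIO or BSS where indicated. ADP was then added and maximal light transmission recorded within 5 min, within 3 h of blood collection. Inhibition % was calculated versus control. Mean ± SD of three independent experiments.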

Data set [3] deals with Rattus norvegicus. In words: Neuroprotective activity in Sprague-Dawley rat model of transient middle cerebral artery occlusion stroke model assessed as reduction in infarct size at 380 mg/kg administered via oral gavage for 7 days […] measured 24 hrs after middle cerebral artery occlusion by TTC assay. It counts as functional, organism-based. The procedure, abridged:
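Male SD rats (280–320 g), n=12/group, dosed by gavage in 0.5% CMC-Na daily for seven days; 2 h after last dose, anesthetized (chloral hydrate 300 mg/kg ip) and subjected to 2 h intraluminal MCAO then reperfusion. At 24 h post-reperfusion, brains (n=6) cut coronally at 2 mm, stained 2% TTC 30 min 37 °C, formalin-fixed; infarct area expressed as percent of whole brain; mean SD, ANOVA/Tukey.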

Data set [4] has as its system Liver. In words: Induction of hydrogen sulfide release in rat liver homogenate at 100 uM after 30 mins by microplate reader method (reference value: 1.03 to 1.21%). Format: functional, tissue-based. The procedure, abridged: (§3)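 Compound was incubated at 37 °C for 0–90 min with fresh rat liver homogenate. The reaction was stopped with 1% zinc acetate and 10% trichloroacetic acid. N,N-dimethyl-p-phenylenediamine sulfate in 7.2 M HCl and FeCl3 in 1.2 M HCl were added, and absorbance was read at 670 nm after 10 min. Values were calculated against an NaHS standard curve as cumulative % conversion to H2S, n = 6.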

The test system of data set [5] is Rattus norvegicus. In words: Antioxidant activity in Sprague-Dawley rat brain tissue model of transient middle cerebral artery occlusion stroke model assessed as increase in glutathione peroxidase levels per mg of protein at 80 mg/kg […] measured 24 hrs after reperfusion by DTNB assay relative to control. Format: functional.
A short description of data set [6]: Induction of nitric oxide release in potassium phosphate buffer at pH 7.4 at 0.1 mM after 120 mins by Griess assay. Format: physicochemical. Particulars: pH 7.4, 2 h, 100 µM. A digest of the protocol: (§4)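 Compound (0.1 mM) in PBS pH 7.4 containing 2% DMSO and 5.0 mM L-cysteine was held at 37 °C for 15–300 min. Samples were taken every 15 min up to 120 min, then every 30 min. Each sample was reacted with Griess reagent for 10 min at 37 °C and absorbance read at 540 nm. Nitrite was quantified from a nitrite standard curve. Means reported; intra-group variation <10%.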

The nature of data set [7]: Induction of nitric oxide release in potassium phosphate buffer at pH 7.4 at 0.1 mM after 45 mins by Griess assay. It counts as physicochemical. The following applies: pH 7.4, 0.75 h, 100 µM. The procedure, abridged:
as §4

Data set [8] relates to Liver. In words: Induction of hydrogen sulfide release in rat liver homogenate at 100 uM after 90 mins by microplate reader method (reference value: 1.03 to 1.21%). Format: functional, tissue-based. A digest of the protocol:
as §3

Data set [9] is described as follows: Induction of nitric oxide release in potassium phosphate buffer at pH 7.4 at 0.1 mM after 105 mins by Griess assay. Particulars: pH 7.4, 1.75 h, 100 µM. It counts as physicochemical. The procedure, abridged:
as §4

Data set [10] can be described thus: Induction of nitric oxide release in potassium phosphate buffer at pH 7.4 at 0.1 mM after 180 mins by Griess assay. It counts as physicochemical. The following applies: pH 7.4, 3 h, 100 µM. The procedure, abridged: as §4
Data set [11] can be described thus: Induction of nitric oxide release in potassium phosphate buffer at pH 7.4 at 0.1 mM after 90 mins by Griess assay. It counts as physicochemical. The following applies: pH 7.4, 1.5 h, 100 µM. The procedure, abridged:
as §4

Data set [12] is described as follows: Antiplatelet activity in rabbit platelet-rich plasma assessed as inhibition of ADP-induced platelet aggregation at 0.1 mM preincubated for 5 mins followed by addition of ADP measured within 5 mins by Borns turbidimetric method in presence of nitric oxide scavenger carboxy-PTIO. It counts as functional. Particulars: Oryctolagus cuniculus. A digest of the protocol: as §2

Data set [13] can be described thus: Induction of nitric oxide release in potassium phosphate buffer at pH 7.4 at 0.1 mM after 60 mins by Griess assay. Format: physicochemical. Particulars: pH 7.4, 1 h, 100 µM. A digest of the protocol: as §4
A short description of data set [14]: Antiplatelet activity in rabbit platelet-rich plasma assessed as inhibition of ADP-induced platelet aggregation at 0.1 mM preincubated for 5 mins followed by addition of ADP measured within 5 mins by Borns turbidimetric method. The following applies: Oryctolagus cuniculus. It counts as functional. A digest of the protocol: as §2
Data set [15] concerns Rattus norvegicus. In words: Antioxidant activity in Sprague-Dawley rat brain tissue model of transient middle cerebral artery occlusion stroke model assessed as malondialdehyde levels per mg of protein at 80 mg/kg administered via oral gavage for 7 days after ischemia onset measured 24 hrs after reperfusion (reference value: 1.46 nmol). It counts as functional. Particulars: in the assay text read “before ischemia onset” for “after ischemia onset”. The procedure, abridged:
as §1

The subject of data set [16] is Rattus norvegicus. In words: Neuroprotective activity in Sprague-Dawley rat model of transient middle cerebral artery occlusion stroke model assessed as reduction in brain water content at 380 mg/kg administered via oral gavage for 7 days after ischemia onset measured 24 hrs after middle cerebral artery occlusion. It counts as functional, organism-based. Particulars: in the assay text read “before ischemia onset” for “after ischemia onset”. A digest of the protocol: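 Male SD rats were gavaged daily for 7 days, with 0.5% CMC-Na as vehicle, then underwent 2 h MCAO with reperfusion. At 24 h after reperfusion the ischemic hemisphere was weighed wet, dried at 100 °C for 24 h and reweighed. Water content was calculated as (wet − dry)/wet × 100%. Mean ± SD, n = 6, ANOVA/Tukey.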

Data set [17] deals with Rattus norvegicus. In words: Antioxidant activity in Sprague-Dawley rat brain tissue model of transient middle cerebral artery occlusion stroke model assessed as increase in glutathione levels per mg of protein at 80 mg/kg […] measured 24 hrs after reperfusion by DTNB assay (reference value: 23.47 nmol). It counts as functional.
In data set [18] the test system is Rattus norvegicus. In words: Neuroprotective activity in Sprague-Dawley rat model of transient middle cerebral artery occlusion stroke model assessed as neurological deficit at 80 mg/kg administered via oral gavage for 7 days after ischemia onset measured 24 hrs after middle cerebral artery occlusion by Longa's method. Particulars: in the assay text read “before ischemia onset” for “after ischemia onset”. Format: functional, organism-based. A digest of the protocol:
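Male SD rats (280–320 g) received daily gavage for 7 days, with 0.5% CMC-Na as vehicle. Two hours after the last dose they underwent 2 h MCAO with reperfusion under chloral hydrate anesthesia; core temperature was held at 37 °C. Neurological deficit was scored blinded by Longa's method 24 h after reperfusion, between 10 and 11 a.m. Kruskal–Wallis test followed by Mann–Whitney U test.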

Data set [19] is described as follows: Induction of nitric oxide release in potassium phosphate buffer at pH 7.4 at 0.1 mM after 300 mins by Griess assay. The following applies: pH 7.4, 5 h, 100 µM. Format: physicochemical. The procedure, abridged:
as §4

On to `CCCCC(OC(=O)CN1CCN(CCCCCOc2ccc(-c3cc(=S)ss3)cc2)CC1)c1ccccc1C(=O)Oc1ccc(/C=C/C(=O)OCCO[N+](=O)[O-])cc1OC` (racemic), for which the Activity was 28.05 nmol in the data set on Rattus norvegicus [1]; 3.04% in the data set on Liver [4]; 29.57% in the data set on Rattus norvegicus [5]; 10.09 µM in data set [6]; 6.89 µM in data set [7]; 4.4% in the data set on Liver [8]. In addition, the Activity was 9.63 µM in data set [9]; 10.3 µM in data set [10]; 9.14 µM in data set [11]; 8.03 µM in data set [13]; 1.07 nmol with Rattus norvegicus [15]; 25.22 nmol in the data set with Rattus norvegicus [17]. Moreover, in data set [19], the Activity turned out to be 10.57 µM. Further, the values for the inhibition at 100 µM in data set [2], in data set [12] and in data set [14] were 20.9%, 29.1% and 41%, respectively. In addition, the outcome with Rattus norvegicus [3] and with Rattus norvegicus [16] was Active. In addition, the result with Rattus norvegicus [18] was inactive.
